Experimental data from ChEMBL document CHEMBL3124905, “Isothiocoumarin-3-carboxylic acid derivatives: synthesis, anticancer and antitrypanosomal activity evaluation” (Eur J Med Chem, 2014).

Columns and labels:
[1] = Acute toxicity in ip dosed white mouse; type: organism-based; conditions: in vivo
Method in brief: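 White male mice, 23-25 g, dosed intraperitoneally with compound dissolved in 0.9% NaCl saline plus 1-2 drops Polysorbate 80 (Tween-80). Solutions prepared immediately before use. Doses ranged 100-1000 mg/kg, testing 4 or 5 doses with 6 animals per dose. LD50 derived by the Litchfield-Wilcoxon method.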

[2] = tested on: NCI-H460; assay: Anticancer activity against human NCI-H460 cells assessed as cell growth at 100 uM after 48 hrs by SRB assay; type: functional; conditions: NCI-H460, 48 h, read-out: Activity
Method in brief: (§1)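 NCI one-dose primary screen on a three-line panel (breast MCF7, lung NCI-H460, CNS SF-268). Cells were inoculated and preincubated 24–48 h, then exposed to a single concentration of 10−4 M for 48 h. The endpoint was sulforhodamine B protein staining, and results are expressed as percent growth relative to untreated control cells. Negative values denote cytotoxicity.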

[3] = tested on: Trypanosoma brucei brucei; assay: Antitrypanosomal activity against bloodstream form of Trypanosoma brucei brucei strain 90-13 assessed as inhibition of parasite growth at 10 ug/ml after 72 hrs by resazurin reduction test; type: functional; conditions: strain 90-13, 72 h
Method in brief: (§2)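 Trypanosoma brucei brucei 90-13 bloodstream forms, grown in HMI9 with 10% FCS at 37 °C under 5% CO2. Log-phase parasites were seeded at 10^5 cells/mL with or without inhibitor, with stocks prepared in DMSO. After 72 h, resazurin was added and fluorescence was read at 530/590 nm after a further 4 h. Percent growth inhibition was calculated versus drug-free parasites, with DMSO as control.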

[4] = tested on: MCF7; assay: Anticancer activity against human MCF7 cells assessed as cell growth at 100 uM after 48 hrs by SRB assay; type: functional; conditions: MCF7, 48 h, read-out: Activity; method in brief: as §1
[5] = tested on: Trypanosoma brucei brucei; assay: Antitrypanosomal activity against bloodstream form of Trypanosoma brucei brucei strain 90-13 assessed as inhibition of parasite growth at 1 ug/ml after 72 hrs by resazurin reduction test; type: functional; conditions: strain 90-13, 72 h; method in brief: as §2
[6] = tested on: SF-268; assay: Anticancer activity against human SF268 cells assessed as cell growth at 100 uM after 48 hrs by SRB assay; type: functional; conditions: SF-268, 48 h, read-out: Activity; method in brief: as §1

## COc1ccc2cc(C(=O)Nc3ccc(S(N)(=O)=O)cc3)sc(=O)c2c1OC
[1]
  LD50: 870 mg/kg
[2]
  growth at 100 µM: 97%
[3]
  inhibition at 10 µg/mL: > 50%
[4]
  growth at 100 µM: 72%
[5]
  inhibition at 1 µg/mL: 59.8%
[6]
  growth at 100 µM: 74%
